Active and inactive are the calls of the source.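 Rule for the calls: active = t-test against the solvent control gives p below 0.05 and normalized ATPase activity falls by at least 10%; inactive = the rest.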
assay: calcium desensitizers of cardiac myofibril ATPase, late-stage follow-up, mechanism study for cardiac RTF inhibitor project, biochemical, absorbance, porcine cardiac myofibrils, powder samples (AID 602246); conditions: ATPase Pi absorbance 660 nm, at 10 µM, stronger effect = lower value
How it was run: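 Assay system – porcine cardiac myofibrils · Doses – single compound dose of 10 µM, DMSO vehicle · Measured by – phosphate absorbance at 660 nm · Read-out – ATPase activity ratio, compound-well mean over DMSO-well mean · Benchmarks – DMSO-only wells as reference control · Repeats – Quintuplicate wells per compound · Times – 5 min compound preincubation, then 7 min ATPase reaction, 25 °C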

| Compound | normalized ATPase activity |
| --- | --- |
| O=C(O)c1ccc2nc(-c3ccco3)c(-c3ccco3)nc2c1 | 1.03 (inactive) |
| O=C(O)c1cccc(-n2cccc2/C=C2/NC(=O)N(c3ccc(Cl)cc3)C2=O)c1 | 0.975 (inactive) |
| O=C(O)c1ccc2c(c1)[C@@H]1C=CC[C@@H]1[C@H](c1ccccn1)N2 | 0.982 (inactive) |
| NCCCCCCNS(=O)(=O)c1cccc2c(Cl)cccc12 | 0.854 (active) |
| COc1cccc2c1NC(C(=O)O)C1CC=CC21 (stereo not given) | 1.03 (inactive) |

— PubChem BioAssay AID602246 (The Scripps Research Institute Molecular Screening Center, 2012)
